# Calls of active or inactive are those of the source. No cut-off for these calls is given here.
# Columns and labels:
# [1] = Growth inhibition of mouse BA/F3 cells transfected with JAK3 TEL domain after 24 hrs by Alamar Blue assay; assay type: functional, cell-based; details: BaF3, 24 h
# [2] = Growth inhibition of mouse BA/F3 cells transfected with JAK2 TEL domain after 24 hrs by Alamar Blue assay; assay type: functional; details: BaF3, 24 h
# [3] = molecular target: T1, Tyrosine-protein kinase JAK3 (Homo sapiens, UniProt P52333); assay: Inhibition of JAK3 (unknown origin) using biotinylated poly-EY peptide as substrate after 60 mins by HTRF assay
# T1 sequence (P52333 whole entry): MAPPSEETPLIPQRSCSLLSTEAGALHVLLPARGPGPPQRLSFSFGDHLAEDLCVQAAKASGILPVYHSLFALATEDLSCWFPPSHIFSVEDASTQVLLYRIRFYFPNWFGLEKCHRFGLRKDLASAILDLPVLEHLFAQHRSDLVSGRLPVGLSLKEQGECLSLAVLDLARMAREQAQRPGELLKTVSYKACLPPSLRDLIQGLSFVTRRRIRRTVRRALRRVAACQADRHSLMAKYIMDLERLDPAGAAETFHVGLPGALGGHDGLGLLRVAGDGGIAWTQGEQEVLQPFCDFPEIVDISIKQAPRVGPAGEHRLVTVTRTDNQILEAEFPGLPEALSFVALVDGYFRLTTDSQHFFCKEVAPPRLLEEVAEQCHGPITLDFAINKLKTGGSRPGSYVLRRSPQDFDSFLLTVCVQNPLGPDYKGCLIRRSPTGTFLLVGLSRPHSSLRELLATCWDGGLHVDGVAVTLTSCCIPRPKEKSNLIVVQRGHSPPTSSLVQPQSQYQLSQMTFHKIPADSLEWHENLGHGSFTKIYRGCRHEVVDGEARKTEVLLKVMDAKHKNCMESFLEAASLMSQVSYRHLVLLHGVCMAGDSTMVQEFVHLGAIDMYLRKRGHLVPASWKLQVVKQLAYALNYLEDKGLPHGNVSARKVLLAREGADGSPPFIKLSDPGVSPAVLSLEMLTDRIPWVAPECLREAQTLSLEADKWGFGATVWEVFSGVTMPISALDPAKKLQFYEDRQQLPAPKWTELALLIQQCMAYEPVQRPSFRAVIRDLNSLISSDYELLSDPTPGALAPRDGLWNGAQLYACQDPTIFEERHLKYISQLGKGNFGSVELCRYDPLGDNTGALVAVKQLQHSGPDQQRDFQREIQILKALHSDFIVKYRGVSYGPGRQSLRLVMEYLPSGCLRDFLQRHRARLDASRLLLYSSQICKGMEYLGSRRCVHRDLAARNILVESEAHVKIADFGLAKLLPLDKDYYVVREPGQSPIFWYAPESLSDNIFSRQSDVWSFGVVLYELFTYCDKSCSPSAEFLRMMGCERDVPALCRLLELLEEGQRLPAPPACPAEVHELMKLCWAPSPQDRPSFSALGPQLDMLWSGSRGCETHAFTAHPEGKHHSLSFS
# [4] = molecular target: T2, Tyrosine-protein kinase JAK2 (Homo sapiens, UniProt O60674); assay: Inhibition of JAK2 (unknown origin) using biotinylated TYK2 peptide as substrate after 60 mins
# T2 sequence (O60674 whole entry): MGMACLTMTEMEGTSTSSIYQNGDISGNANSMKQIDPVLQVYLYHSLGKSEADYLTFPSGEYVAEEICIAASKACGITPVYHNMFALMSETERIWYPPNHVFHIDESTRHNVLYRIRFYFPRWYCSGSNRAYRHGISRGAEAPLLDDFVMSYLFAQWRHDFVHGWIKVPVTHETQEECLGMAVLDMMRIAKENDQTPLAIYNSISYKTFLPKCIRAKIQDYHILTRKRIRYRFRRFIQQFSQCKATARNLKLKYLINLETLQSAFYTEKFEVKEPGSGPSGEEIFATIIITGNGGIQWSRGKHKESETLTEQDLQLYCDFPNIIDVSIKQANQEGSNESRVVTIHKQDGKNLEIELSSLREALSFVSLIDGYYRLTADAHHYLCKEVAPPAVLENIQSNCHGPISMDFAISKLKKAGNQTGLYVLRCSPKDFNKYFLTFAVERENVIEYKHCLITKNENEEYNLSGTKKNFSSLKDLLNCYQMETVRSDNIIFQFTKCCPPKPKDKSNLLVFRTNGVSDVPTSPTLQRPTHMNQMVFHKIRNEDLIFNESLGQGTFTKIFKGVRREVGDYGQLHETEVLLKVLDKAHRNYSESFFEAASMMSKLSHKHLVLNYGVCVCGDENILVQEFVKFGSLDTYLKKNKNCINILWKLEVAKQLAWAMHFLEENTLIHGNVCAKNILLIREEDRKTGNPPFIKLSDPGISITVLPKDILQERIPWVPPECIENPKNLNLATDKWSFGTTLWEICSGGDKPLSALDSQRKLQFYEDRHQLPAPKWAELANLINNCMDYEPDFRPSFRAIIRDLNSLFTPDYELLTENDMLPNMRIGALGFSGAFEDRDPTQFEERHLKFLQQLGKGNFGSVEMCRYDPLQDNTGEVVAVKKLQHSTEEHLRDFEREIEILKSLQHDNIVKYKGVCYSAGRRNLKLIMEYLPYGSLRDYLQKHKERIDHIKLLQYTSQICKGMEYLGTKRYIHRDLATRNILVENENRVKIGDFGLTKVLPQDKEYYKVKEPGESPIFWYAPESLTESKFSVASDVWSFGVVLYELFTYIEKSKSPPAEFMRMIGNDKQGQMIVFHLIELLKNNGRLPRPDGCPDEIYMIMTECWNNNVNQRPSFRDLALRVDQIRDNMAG
# Homo sapiens = species: Homo sapiens; assay: Selectivity ratio of IC50 for JAK3 (unknown origin) to IC50 for JAK2 (unknown origin)
# Procedure, shortened: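 Jak2 and Jak3 enzyme IC50s determined at 5 mM ATP; the ratio is the Jak3 IC50 divided by the Jak2 IC50.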
# [5] = Total plasma concentration in nude mouse allografted with mouse Ba/F3 cells expressing JAK2 TEL domain at 5 mg/kg, po qd measured at 6 hrs; assay type: ADME, organism-based, BaF3; set-up: dose 5 mg/kg, route oral
# Procedure, shortened: (§1)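 Female nude mice implanted intravenously with Ba/F3 TEL-JAK2 cells on day 0 and dosed orally on day 10. Total plasma drug concentration was measured at the stated times post-dose, averaged over n = 3 per dose and time point.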
# [6] = Total plasma concentration in nude mouse allografted with mouse Ba/F3 cells expressing JAK2 TEL domain at 5 mg/kg, po qd measured at 2 hrs; assay type: ADME, organism-based, BaF3; set-up: dose 5 mg/kg, route oral; procedure, shortened: as §1
# [7] = Total plasma concentration in nude mouse allografted with mouse Ba/F3 cells expressing JAK2 TEL domain at 10 mg/kg, po qd measured at 2 hrs; assay type: ADME, organism-based, BaF3; set-up: dose 10 mg/kg, route oral; procedure, shortened: as §1
# [8] = Total plasma concentration in nude mouse allografted with mouse Ba/F3 cells expressing JAK2 TEL domain at 10 mg/kg, po qd measured at 6 hrs; assay type: ADME, organism-based, BaF3; set-up: dose 10 mg/kg, route oral; procedure, shortened: as §1
# [9] = Fraction unbound in nude mouse plasma allografted with mouse Ba/F3 cells expressing JAK2 TEL domain at 5 to 10 mg/kg, po qd after 6 hrs; assay type: ADME, organism-based, BaF3; set-up: dose 5-10 mg/kg, route oral
# Mus musculus [10] = assay: In vivo inhibition of JAK2 TEL domain (unknown origin) transfected in mouse Ba/F3 cells allografted in nude mouse assessed as inhibition of STAT5 phosphorylation at 5 mg/kg, po qd after 6 hrs; assay type: functional, organism-based; set-up: dose 5 mg/kg; details: BaF3
# Procedure, shortened: (§2)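 Female nude mice implanted intravenously with Ba/F3 TEL-JAK2 cells on day 0 and given a single oral dose on day 10. pStat5 was measured at the stated times post-dose. % inhibition was scaled between vehicle and a control inhibitor as maximum and minimum, with n = 3 per dose and time point, reported as mean ±SD.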
# Mus musculus [11] = assay: In vivo inhibition of JAK2 TEL domain (unknown origin) transfected in mouse Ba/F3 cells allografted in nude mouse assessed as inhibition of STAT5 phosphorylation at 10 mg/kg, po qd after 6 hrs relative to vehicle-treated control; assay type: functional; details: BaF3, 6 h; procedure, shortened: as §2
# Hepatocyte = assay: Metabolic stability in human hepatocytes measured per 10^6 cells; assay type: ADME, cell-based
# [12] = Volume of distribution at steady state in beagle dog at 5 mg/kg, po and 2.5 mg/kg, iv; assay type: ADME, organism-based, Canis lupus familiaris; details: in vivo, read-out: Vdss
# Procedure, shortened: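 Male Beagle dogs. Oral 5 mg/kg in 0.1% HPMC; intravenous 2.5 mg/kg in HP-β-CD.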
# [13] = Volume of distribution at steady state in CD1 mouse at 10 mg/kg, po and 3 mg/kg, iv; assay type: ADME, organism-based; details: in vivo, read-out: Vdss
# Procedure, shortened: (§3)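 Single-dose PK: female CD-1 mice and male Han Wistar rats, 10 mg/kg po in 0.1% HPMC and 3 mg/kg iv in DMA/PEG/saline 40/40/20.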
# [14] = Volume of distribution at steady state in Han Wistar rat at 10 mg/kg, po and 3 mg/kg, iv; assay type: ADME, organism-based; details: in vivo, read-out: Vdss
# [15] = Clearance in beagle dog at 5 mg/kg, po and […] mg/kg, iv; assay type: ADME, organism-based, Canis lupus familiaris; details: in vivo, 2.5 mg/kg
# [16] = Clearance in CD1 mouse at 10 mg/kg, po and 3 mg/kg, iv; assay type: ADME, organism-based; details: in vivo; procedure, shortened: as §3
# [17] = Clearance in Han Wistar rat at 10 mg/kg, po and 3 mg/kg, iv; assay type: ADME, organism-based; details: in vivo; procedure, shortened: as §3
# [18] = AUC in beagle dog at 5 mg/kg, po and […] mg/kg, iv; assay type: ADME, organism-based, Canis lupus familiaris; details: plasma
# [19] = AUC in CD1 mouse at 10 mg/kg, po and 3 mg/kg, iv; assay type: ADME, organism-based; details: plasma; procedure, shortened: as §3
# [20] = AUC in Han Wistar rat at 10 mg/kg, po and 3 mg/kg, iv; assay type: ADME, organism-based; details: plasma; procedure, shortened: as §3
# [21] = Oral bioavailability in beagle dog at 5 mg/kg; assay type: ADME, organism-based, Canis lupus familiaris; details: in vivo
# Procedure, shortened: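 Male Beagle dogs received 5 mg/kg po (0.1% HPMC) and 2.5 mg/kg iv (HP-β-CD). %F = (AUCpo × DoseIV)/(AUCIV × Dosepo) × 100.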
# [22] = Oral bioavailability in CD1 mouse at 10 mg/kg; assay type: ADME, organism-based; details: in vivo
# Procedure, shortened: (§4)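 Oral bioavailability in female CD-1 mice and male Han Wistar rats: 10 mg/kg po (0.1% HPMC) versus 3 mg/kg iv (DMA/PEG/saline 40/40/20). %F = (AUCpo × DoseIV)/(AUCIV × Dosepo) × 100.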
# [23] = Oral bioavailability in Han Wistar rat at 10 mg/kg; assay type: ADME, organism-based; details: in vivo; procedure, shortened: as §4
# [24] = Growth inhibition of human UKE1 cells harboring JAK2 V617F mutant after 2 days by [3H]-thymidine incorporation assay; assay type: functional
# SET-2 = assay: Growth inhibition of human SET2 harboring JAK2 V617F mutant after 24 hrs by Alamar Blue assay; assay type: functional; details: SET-2, 24 h
# [25] = molecular target: T2, Tyrosine-protein kinase JAK2; assay: Competitive inhibition of JAK2 (unknown origin)
smiles,measurement,setting,value
Cc1cnc(Nc2nc(N[C@@H](C)c3ncc(F)cn3)nc(N3CCOCC3)c2F)s1,GI50,[1]; read-out: GI50,4900 nM
same,GI50,[2],30 nM
same,IC50,[3],> 30000 nM
same,IC50,[4],25 nM
Cc1cc(Nc2nc(N[C@@H](C)c3ncc(F)cn3)cc(N3CCOCC3)n2)n[nH]1,GI50,[2],58 nM
same,IC50,[3],95 nM
same,IC50,[4],5 nM
Cc1cc(Nc2nc(N[C@@H](C)c3ncc(F)cn3)nc(N3CCOCC3)c2F)n[nH]1,Ratio IC50,Homo sapiens,> 10000
Cc1cc(Nc2nc(O[C@@H](C)c3ncc(F)cn3)c(F)c(N3CCOCC3)n2)n[nH]1,concentration at 6 h,[5],180 ng/mL
same,concentration at 2 h,[6],325 ng/mL
same,concentration at 2 h,[7],551 ng/mL
same,concentration at 6 h,[8],246 ng/mL
same,fraction unbound at 6 h,[9],0.16
same,inhibition,Mus musculus [10],Active
same,inhibition in vivo at 10 mg/kg,Mus musculus [11],> 80%
same,Stability,Hepatocyte,< 2 µL/min/1e6 cells
same,Vd,[12],2.4 L/kg
same,Vd,[13],1.4 L/kg
same,Vd,[14],1.6 L/kg
same,clearance,[15],13 mL/min/kg
same,clearance,[16],17 mL/min/kg
same,clearance,[17],11 mL/min/kg
same,AUC,[18],8.5 µM·h
same,AUC,[19],14.7 µM·h
same,AUC,[20],27.5 µM·h
same,bioavailability,[21],56%
same,bioavailability,[22],64%
same,bioavailability,[23],74%
same,GI50,[24],50 nM
same,GI50,SET-2,78 nM
same,Ki,[25],0.72 nM
same,GI50,[1]; read-out: GI50,690 nM
same,GI50,[2],6 nM
same,IC50,[3],20 nM
same,IC50,[4],< 3 nM
Cc1cc(Nc2nc(O[C@@H](C)c3ccc(F)cn3)c(F)c(N3CCOCC3)n2)n[nH]1,GI50,[1]; read-out: GI50,240 nM
same,GI50,[2],16 nM
same,IC50,[3],87 nM
same,IC50,[4],4 nM
Cc1cc(Nc2nc(N[C@@H](C)c3ncc(F)cn3)c(F)c(N3CCOCC3)n2)n[nH]1,Ratio IC50,Homo sapiens,76
same,GI50,[1]; read-out: GI50,390 nM
same,GI50,[2],15 nM
Cc1cc(Nc2nc(N[C@@H](C)c3ccc(F)cn3)c(F)c(N3CCN(S(C)(=O)=O)CC3)n2)n[nH]1,GI50,[1],50 nM
same,IC50,[3],20 nM
same,IC50,[4],3 nM
Cc1cc(Nc2nc(N[C@@H](C)c3ncc(F)cn3)c(F)c(N3CCOCC3)n2)[nH]n1,IC50,[3],229 nM
same,IC50,[4],3 nM

# Source: ChEMBL document CHEMBL2380256, “Discovery of novel Jak2-Stat pathway inhibitors with extended residence time on target” (Bioorg Med Chem Lett, 2013)
